High-throughput results (PubChem BioAssay)
SKKanGAS inh: S. pyogenes SKKanGAS growth inhibitors in kanamycin, primary screen, streptokinase expression inhibitor project, SKKanGAS strain, BacTiter-Glo luminescence; 6 h; inhibition, % at 7.5 µM; 300,000 compounds, 1.3% hits;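 active = mean replicate score, as percent of positive control median, at least 50; inconclusive = mean below 50 but one replicate at or above 50; inactive = mean and every replicate below 50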;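 note: strain carries kanamycin resistance gene driven by streptokinase promoter and grows in 40 µg/ml kanamycin; loss of luminescence reflects streptokinase promoter inhibition or plain growth inhibition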
Mdm2 MdmX PPI: inhibitors of human Mdm2-MdmX association, primary screen, cell-based, luminescence, split luciferase, SaOS-2, uHTS. AID 485346, 2010. 330,000 compounds, 3% hits. Protein Mdm4 (Homo sapiens) + E3 ubiquitin-protein ligase Mdm2 (Homo sapiens), …. SaOS-2 split-luciferase Mdm2/MdmX complementation. inhibition, % at 8 µM;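 active = inhibition of at least 50% at 8 µM in the primary screen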
Target sequence (O15151 whole entry, looked up): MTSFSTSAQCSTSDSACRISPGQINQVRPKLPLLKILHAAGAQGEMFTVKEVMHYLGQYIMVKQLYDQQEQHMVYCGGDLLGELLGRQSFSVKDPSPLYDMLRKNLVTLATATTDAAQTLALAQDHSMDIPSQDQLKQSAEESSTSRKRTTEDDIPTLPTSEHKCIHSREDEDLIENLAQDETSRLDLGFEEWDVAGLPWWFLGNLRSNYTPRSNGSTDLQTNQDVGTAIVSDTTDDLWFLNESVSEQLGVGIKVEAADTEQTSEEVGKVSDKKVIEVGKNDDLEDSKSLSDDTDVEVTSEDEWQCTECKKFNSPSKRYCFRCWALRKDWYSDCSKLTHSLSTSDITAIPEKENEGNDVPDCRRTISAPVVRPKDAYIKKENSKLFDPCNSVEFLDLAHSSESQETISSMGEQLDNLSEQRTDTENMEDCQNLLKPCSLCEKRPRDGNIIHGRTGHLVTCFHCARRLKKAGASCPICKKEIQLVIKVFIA
Target sequence (Q00987 whole entry, looked up): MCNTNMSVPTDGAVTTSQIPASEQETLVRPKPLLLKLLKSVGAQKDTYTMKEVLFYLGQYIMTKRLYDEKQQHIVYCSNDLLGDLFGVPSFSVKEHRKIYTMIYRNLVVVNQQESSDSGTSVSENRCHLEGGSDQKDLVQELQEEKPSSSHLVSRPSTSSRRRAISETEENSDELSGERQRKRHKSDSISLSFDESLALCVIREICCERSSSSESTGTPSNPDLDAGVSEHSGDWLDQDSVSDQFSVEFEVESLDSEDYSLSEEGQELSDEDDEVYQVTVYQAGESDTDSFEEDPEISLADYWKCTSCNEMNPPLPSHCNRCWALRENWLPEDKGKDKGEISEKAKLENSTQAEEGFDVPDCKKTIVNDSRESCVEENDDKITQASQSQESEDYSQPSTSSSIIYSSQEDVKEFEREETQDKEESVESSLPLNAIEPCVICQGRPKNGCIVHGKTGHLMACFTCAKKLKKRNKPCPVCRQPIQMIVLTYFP
aSyn 5UTR inh: MLPCN primary screen, SNCA 5' untranslated region; alpha-synuclein 5'UTR reporter, inhibitor activity; 300,000 compounds, 0.82% hits; inhibition, % (tested at 7.5 µM); AID 1813, 2009; in the data active = inhibition above about 60%; inconclusive = no clear call, values can overlap the other calls;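 note: H4 neuroglioblastoma cells stably carrying SNCA 5'UTR luciferase fusion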
CSC inhib: cancer stem cell viability inhibitors, primary screen, luminescence; cancer stem cell-like cells viability; inhibition, % at 7.5 µM; 300,000 compounds, 1.1% hits; in the data active = inhibition above about 75%; inconclusive = no clear call, values can overlap the other calls; tested in HMLE shEcad cells
T cruzi repl: inhibitors of intracellular T. cruzi growth, primary screen, luminescence, NIH3T3 host cells; AID 1885, 2009; T. cruzi beta-gal in NIH3T3, 90 h; inhibition, % (no concentration beside the values); 300,000 compounds, 1.4% hits;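 active = mean inhibition across valid replicates above about 55%, limit read from the data; inconclusive = mean below that limit but half or more replicates reach it; inactive = mean below it, under half of replicates reach it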;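 note: signal also drops with host cell toxicity which is not excluded here; higher percent means less beta-gal luminescence so fewer parasites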
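Material: NIH/3T3 host cells with β-galactosidase reporter T. cruzi; Input: 5,000 host fibroblasts per well; Medium: DMEM, 2% fetal bovine serum; Compound: 50 nL DMSO compound solution per well; Schedule: 3 h host attachment, then at least 90 h co-culture; Detection: luminescent β-galactosidase signal after 60 min lysis.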
Hits are given with their value; n = inactive; u = inconclusive; x = no result shown. In the library only some 5.4% were active in any assay of this set; here they are far more common.

SMILES	SKKanGAS inh	Mdm2 MdmX PPI	aSyn 5UTR inh	CSC inhib	T cruzi repl
O=C(C1=C(O)C(=O)N(c2ccccc2)C1c1ccc([N+](=O)[O-])cc1)c1cccs1 (configuration not stated)	59.4	n	n	n	n
CC(=O)N/N=C\c1ccccc1OC/C=C/c1ccccc1	n	n	n	n	n
Clc1ccc(Nc2ncnc3c2cnn3-c2ccccc2)cc1	81	n	n	n	n
Cc1ccc(NS(=O)(=O)c2sc3ccc(Cl)cc3c2C)cc1	n	n	n	98.3	n
Nc1ccc(C(=O)N/N=C/c2cn(Cc3cccc(F)c3)c3ccccc23)cc1	n	n	69.8	n	n
COCCOC(=O)c1c(C)nc(SCC(=O)Nc2ccc(C)cc2)c(C#N)c1-c1ccco1	67	n	n	n	n
O=C(NC(Cc1ccccc1)C(=O)O)C1CCN(S(=O)(=O)c2ccccc2C(F)(F)F)CC1 (configuration not stated)	n	n	n	n	n
CCN(C(=O)COC(=O)c1oc2ccccc2c1C)c1c(N)n(Cc2ccccc2)c(=O)[nH]c1=O	x	n	x	n	x
O=C1CC(NS(=O)(=O)c2cccnc2)CN1c1ccc(Cl)cc1 (configuration not stated)	n	n	n	x	n
Cc1cc(C)c2cc(CN(Cc3cccnc3)C(=O)c3ccc(F)cc3)c(Cl)nc2c1	n	n	n	n	59.4
COc1cc(/C=C2/NC(=O)N(Cc3ccccc3F)C2=O)cc(OC)c1OC	n	n	n	n	n
O=C(Nc1cccnc1Cl)c1cc([N+](=O)[O-])ccc1Cl	n	n	n	n	66
CCCc1nc(NCc2ccccc2)c(C#N)c2c1CCCC2	74	n	n	n	n
Oc1cccc2ccc(/C=C/c3ccccc3Br)nc12	103	n	n	97	n
COc1ccc(CCNC(=O)c2cc(-c3ccc(Cl)c(Cl)c3)oc2C)cc1	53	n	n	u	n
Cc1cc(C(=O)CN2C(=O)C(=O)N(Cc3ccccc3)C2=O)c(C)n1Cc1ccccc1	x	n	x	97	x
CC(C)C[C@H](NC(=O)c1[nH]cnc1C(=O)N[C@H](C)c1ccccc1)C(=O)OC(C)(C)C	57	n	n	n	n
CCOc1ccccc1C(=O)OCC(=O)Nc1cc(S(=O)(=O)N2CCOCC2)ccc1C	x	n	x	x	x
C[C@@H]1CN(C(=O)c2cc(COc3cccc(C(F)(F)F)c3)on2)C[C@H](C)O1	n	n	n	n	n
COc1ccc(-n2c(-c3ccc(Br)cc3)c[n+]3c2CCCCC3)cc1	n	n	n	n	66
COc1ccc(-c2cc(=O)oc3c(O)c(O)ccc23)cc1	n	n	n	n	n
O=[N+]([O-])c1cc(-c2nnc(C34CC5CC(CC(C5)C3)C4)o2)cc([N+](=O)[O-])c1	n	n	n	n	57
COc1ccc(C2C(C(C)=O)=C(O)C(=O)N2c2ccc(Br)cn2)cc1 (configuration not stated)	n	n	n	n	n
Cc1onc(-c2ccccc2Cl)c1C(=O)Nc1ccc(Br)cc1	n	n	n	x	n
Cc1ccc(C)c(NC(=O)C[n+]2ccccc2)c1	n	n	n	n	n
COc1ccc(S(=O)Cc2ccc(C(=O)NC3CC3)o2)cc1 (configuration not stated)	n	n	n	n	n
Cc1ccc(-c2nc3ccc(Cl)cc3c(=O)n2O)cc1	70	n	n	n	n
CCN=c1scc(C)n1/N=C/c1ccc(O)c(O)c1O	n	n	n	n	n
C/C(=N\NC(N)=S)c1ccc2c(c1)OCCO2	n	n	n	n	n
O=C(N/N=C/c1ccc([N+](=O)[O-])o1)c1cn(-c2ccccc2)nc1-c1ccccc1	n	n	n	n	59.9
